Sampled rows, rich in hits. Any-hit rate of the full collection: about 2.3%.
EWS-Fli inh – inhibitors of EWS/Fli oncoprotein transcriptional activity; A673 NR0B1-luciferase reporter, viability-normalised; inhibition, % at 12.6 µM; 0.67% of 350,000 active; AID 651661;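 active = mean inhibition of at least 50% after viability correction, with every replicate also passing that limit; inconclusive = mean reaches 50% but only one of two replicates passes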;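 note: firefly luciferase signal divided by Alamar Blue viability fluorescence both relative to DMSO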
FN deposition inh – fibronectin deposition inhibition. inhibition, % at 12.6 µM. AH1F fibroblasts, Alexa488-fibronectin deposition fluorescence, overnight. 0.086% of 350,000 active. AID 743247;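 active = mean inhibition across replicates of 30% or more, regardless of how many single replicates reach that level; inconclusive = mean under 30% yet at least half of replicates reach 30%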;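 note: positive control wells lacked labelled fibronectin entirely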
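Material: AH1F fibroblast monolayer depositing Alexa488-labelled fibronectin into matrix | Input: 10000 AH1F cells/well | Medium: DMEM plus 2% serum, read in PBS | Reagent: Alexa488-fibronectin, 24 nM final in well | Compound dosing: One dose per compound, pinned | Schedule: 1 h adhesion, overnight exposure | Measured by: Fluorescence at 485 nm excitation, 525 nm emission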
TROY NFkB inh – inhibitors of TROY-dependent NF-kB signaling. Q293 LMP1-TROYcd NF-kB luciferase reporter, 4 h. inhibition, % at 10 µM. 0.98% of 360,000 active. AID 1347056;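 active = compounds whose plate-normalised and pattern-corrected inhibition of the luciferase reporter signal at the single screening dose is 50% or more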
TWEAK Fn14 block – inhibitors of TWEAK-Fn14 interaction signaling; TWEAK-stimulated Fn14 reporter cells, luciferase luminescence, 8 h; inhibition, % at 10 µM; 2% of 360,000 active; AID 1159606; in the data active = inhibition above about 50%
LGR2 inh – blocks bursicon-induced cAMP signaling via Drosophila LGR2; inhibition, % at 9.99 µM; 0.35% of 380,000 active; HEK293 LGR2, CRE-luciferase, bursicon-stimulated, 4 h;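 active = drop in luminescence signal, shown as inhibition above about 50% in the replicate tests, limit read from the data, passing the limit was not always enough; inconclusive = probably only some replicates passing the limit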;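 note: agonist challenge used bursicon conditioned medium at about half maximal strength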
XiGFP reactiv – reactivates the inactive X chromosome in mouse fibroblasts; activation, % at 7.58 µM; 0.055% of 360,000 active; XiGFP mouse fibroblasts, % GFP-positive cells imaging, 3 d; cells co-treated with 5-aza-dC sensitizer; scaled so ellipticine positive control = 100%;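 active = mean normalized replicate activation at least 10% and every replicate at or above 10%; inconclusive = only one of the two criteria met; inactive = mean below 10% and not all replicates reach 10%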;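 note: 0% = median of on-plate neutral control wells and 100% = ellipticine 6 µM median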
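System: SV40-immortalized XiGFP fibroblast cells, line 68-5-11 / Incubation: 3-day compound exposure, then 15 min fixation at room temperature / Compound: single concentration per compound, delivered by pin transfer / Buffer or medium: DMEM plus 5-aza-dC sensitizer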
DNA binder FP – binds DNA displacing acridine orange; shares compounds with EWS-Fli inh; salmon sperm DNA acridine orange fluorescence polarization; AC35, µM (top dose mostly 68 µM), for the others: at the top dose activity change, negative = DNA binding; 2% of 640 active;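 active = fitted curve reaches a 35% signal fall AC35 below twice the sample's top valid tested dose, actives reach about 48 µM in these data; inactive = the rest, including activity in the rising direction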;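 note: lower polarization ratio signals compound binding to DNA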
* marks the source's active call; other numbers are inactive results; ? = inconclusive; nt = not tested or not shown.

SMILES	EWS-Fli inh	FN deposition inh	TROY NFkB inh	TWEAK Fn14 block	LGR2 inh	XiGFP reactiv	DNA binder FP
COCC(=O)N1CCC2(CC1)CN(Cc1ccccn1)[C@@H](CO)c1[nH]c3cc(OC)ccc3c12	9.3	nt	nt	nt	1.0	0.1	nt
Cc1cc(C)c(NN=c2c(=O)c3ccccc3c2=O)c(C)c1	nt	2.4	-55.9	5.6	-17.6	nt	nt
CC(C)N1C/C(=C/c2ccsc2)C(=O)/C(=C/c2ccsc2)C1	71.9*	-1.8	18.3	14.2	17.3	0.5	-27.2%
C[C@@H]1CN([C@@H](C)CO)C(=O)Cc2cc(NS(=O)(=O)c3cccs3)ccc2O[C@H]1CN(C)Cc1ccc(Cl)c(Cl)c1	58.8*	nt	nt	nt	31.3	-0.1	-9.3%
Oc1ccc(Cl)cc1N=Nc1ccccc1	6.6	-2.3	-41.2	-17.0	-20.9	0.0	nt
O=C(CN1CCOCC1)N[C@@H]1CC[C@@H](CCNC(=O)C2CCCC2)O[C@@H]1CO	-6.6	16.7	nt	nt	-16.5	0.2	nt
Cc1ccc(S(=O)(=O)N2CCOCC2)cc1C(=O)OCC(=O)c1c(N)n(C)c(=O)n(C)c1=O	-1.2	1.2	-9.2	-0.3	nt	-0.2	nt
CCS(=O)(=O)N1CC2(CN(C)[C@H](CO)c3c2c2ccc(OC)cc2n3C)C1	-7.7	1.8	nt	nt	-1.2	0.0	nt
COc1ccc2c3c(n(C)c2c1)[C@@H](CO)N(Cc1ccccc1)CC31CCN(C(=O)Nc2cccc(F)c2)CC1	8.8	nt	nt	nt	5.8	0.3	nt
CCCC#Cc1cnc2c(c1)C(=O)N([C@@H](C)CO)C[C@H](C)[C@@H](CN(C)C(=O)c1ccc3c(c1)OCO3)O2	0.8	-11.2	nt	nt	1.3	-0.8	nt
Cc1cccc(N2CCN(C(=S)c3ccc4c(c3)OCO4)CC2)c1	42.1	14.7	0.8	7.7	-5.2	0.1	nt
CCCN(C)C[C@@H]1Oc2ncc(C#CCN(C)C)cc2C(=O)N([C@H](C)CO)C[C@@H]1C	-10.4	nt	nt	nt	-2.7	0.2	nt
CC(C)CC#Cc1cnc2c(c1)C(=O)N([C@H](C)CO)C[C@H](C)[C@H](CN(C)Cc1cccc(F)c1)O2	1.5	nt	nt	nt	-11.6	0.2	nt
CCOc1cc(/C=N/Nc2cc(C)nc(-n3nc(C)cc3C)n2)ccc1O	53.4*	-25.4	2.3	-8.3	5.3	-0.1	-13.9%
CN(C)S(=O)(=O)c1ccc(NC(=O)c2cc(-c3cccs3)nc3ccccc23)cc1	16.0	5.6	88.2*	33.4	-6.6	0.0	nt
COCC#Cc1ccc2c(c1)O[C@@H](CN(C)S(=O)(=O)c1ccc(F)cc1)[C@H](C)CN([C@@H](C)CO)S2(=O)=O	-5.1	nt	nt	nt	0.9	-0.8	nt
Cc1noc(C)c1NC(=O)NCC[C@H]1CC[C@H](NC(=O)c2ccccc2)[C@@H](CO)O1	-2.2	nt	nt	nt	2.3	0.0	nt
CC1(C(=O)NCc2ccco2)Cc2c(-c3cccc(C(N)=O)c3)ccnc2O1 (stereo unspecified)	52.7*	20.1	-0.6	28.3	-20.0	0.0	-11.4%
O=C(N/N=C/c1cccnc1)c1cc(-c2ccc(Cl)cc2)nc2ccccc12	12.4	10.5	0.2	-21.8	-13.4	0.0	nt
C[C@H]1CNC(=O)[C@@H](Cc2ccc(C(F)(F)F)cc2)CCn2nncc2COC1	nt	-13.7	nt	nt	nt	0.0	nt
COc1ccc(NC(=O)Nc2cccc3c2O[C@@H](CN(C)S(C)(=O)=O)[C@H](C)CN([C@H](C)CO)C3=O)cc1	5.5	nt	nt	nt	-2.8	0.0	nt
CN(C)C(=O)C[C@H]1CC[C@@H](NC(=O)c2ccc(F)cc2)[C@@H](CO)O1	-11.2	9.9	nt	nt	-5.1	0.0	nt
CCCNC(=O)N1C[C@H](C)[C@H](OC)CN(C)C(=O)c2cc(NC(=O)C3CCC3)ccc2OC[C@H]1C	4.5	-1.2	nt	nt	-1.5	0.6	nt
C[C@@H]1CN([C@@H](C)CO)C(=O)c2cc(C#CC3(O)CCCC3)cnc2O[C@H]1CN(C)C(=O)CC1CC1	-1.7	0.7	nt	nt	-4.4	-0.6	nt
C[C@@H]1CN([C@H](C)CO)S(=O)(=O)c2ccc(C#CC3(O)CCCC3)cc2O[C@@H]1CN(C)C(=O)Cc1ccncc1	1.6	0.6	nt	nt	6.8	-0.1	nt
SMILES	EWS-Fli inh	FN deposition inh	TROY NFkB inh	TWEAK Fn14 block	LGR2 inh	XiGFP reactiv	DNA binder FP
CCCn1c(C)cc(C(=O)CN2C(=O)c3ccccc3S2(=O)=O)c1C	81.7*	-3.8	22.5	8.2	56.4*	0.4	-2.1%
C(=NNc1ccc2ccccc2n1)c1ccccn1	84.1*	2.0	83.2*	100.6*	98.9*	-0.1	2.6%
CCCCNC(=O)c1cccc2c(=O)c(C)c(-c3ccccc3)oc12	-2.7	-3.8	-12.8	19.6	16.1	0.5	nt
O=C(O)c1ccc(Cn2cc(/C=C\[N+](=O)[O-])c3ccccc32)o1	21.0	-6.2	15.8	4.4	8.5	-0.1	nt
C=CS(=O)(=O)N(Cc1ccccc1)[C@H](CO)CC(C)C	9.3	-3.0	-9.7	14.1	nt	0.6	nt
COc1ccc(/C=C2\SC(=O)N(CCCC(=O)Nc3cc(Cl)ccc3C(=O)O)C2=O)cc1	85.1*	2.8	84.5*	104.0*	30.2	-0.2	-9.5%
COc1cccc(CN2CC3(CCN(C(=O)Nc4c(C)noc4C)CC3)c3c([nH]c4cc(OC)ccc34)[C@@H]2CO)c1	nt	nt	nt	nt	nt	0.1	nt
COc1ccc(NC(=O)N(C)[C@H]2C[C@H]3c4[nH]c5ccccc5c4CCN3C(=O)[C@H]2CO)cc1	53.2*	1.8	-21.8	23.6	-15.7	0.2	-4.8%
O=C(NC[C@@H]1N[C@@H](CO)[C@H]1c1ccc(C2=CCCCC2)cc1)c1cccc(F)c1	59.0*	-3.6	nt	nt	-3.7	0.5	-0.2%
COC(=O)C[C@@H]1CC[C@@H]2[C@@H](COc3ccc(NC(=O)Nc4cccc(C#N)c4)cc3C(=O)N2C)O1	76.3*	-2.7	nt	nt	0.2	0.0	7.2%
COc1ccc(CC(N)c2csc(NC(=O)Nc3cccc(C(F)(F)F)c3)n2)cc1 (stereo unspecified)	52.5*	7.4	17.1	11.8	-4.3	0.7	-4.4%
COc1cc(/C=N\Nc2nc(-c3ccc(C)cc3)c(NC(C)=O)s2)ccc1O	54.2*	-1.9	-16.5	19.9	-1.5	0.0	-10.7%
C[C@@H]1CN([C@@H](C)CO)C(=O)c2cc(NS(=O)(=O)c3ccc(F)cc3)ccc2O[C@@H]1CN(C)Cc1ccc(C(=O)Nc2ccccc2N)cc1	53.7*	-12.4	nt	nt	5.6	-1.0	-7.0%
CC1(C)Oc2cc3oc(-c4cc(O)cc(O)c4)cc3cc2CC1O (stereo unspecified)	75.8*	nt	80.1*	76.2*	82.5*	nt	-1.2%
C[C@H]1CN([C@@H](C)CO)C(=O)Cc2cc(NC(=O)CCCCCC(=O)Nc3ccccc3N)ccc2O[C@H]1CN(C)Cc1ccc(C(F)(F)F)cc1	55.9*	-11.9	nt	nt	-14.1	1.0	-7.6%
